AI-2 QS mod: Vibrio harveyi AI-2 quorum sensing modulation | 300,000 tested, 0.4% active | Vibrio harveyi JMH597 AI-2 luminescence/OD600 ratio, 9 h; hits give low values; strain lacks LuxN and CqsS sensors; 0 = neutral-control median | activity change, % at 7.5 µM; in the data active = activity change below about -75%, passing the limit was not always enough; inconclusive = no clear call, values can overlap the other calls;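 also: luminescence divided by OD600 gain over 9 h not by final OD600 alone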
PHOSPHO1 block: PHOSPHO1 (human) inhibition | inhibition, % at 13.3 µM | Q8TCT1 | 290,000 tested, 1.1% active | recombinant PHOSPHO1, absorbance phosphatase assay; in the data active = inhibition above about 60%
Target sequence (Q8TCT1 whole entry, looked up): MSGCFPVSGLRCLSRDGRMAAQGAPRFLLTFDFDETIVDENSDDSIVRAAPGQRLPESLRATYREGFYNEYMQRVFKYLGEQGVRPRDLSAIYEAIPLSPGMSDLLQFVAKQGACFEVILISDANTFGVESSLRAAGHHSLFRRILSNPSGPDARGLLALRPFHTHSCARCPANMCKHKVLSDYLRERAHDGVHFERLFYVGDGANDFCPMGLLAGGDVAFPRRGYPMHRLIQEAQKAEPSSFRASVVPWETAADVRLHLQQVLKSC
HSF-1 act: increases HSF-1 driven luciferase reporter signal. NIH3T3-HGL HSF-1 luciferase reporter, MG132, 8 h; 100% = twice DMSO control signal. activation, % at 9 µM. 300,000 tested, 1.7% active. AID 504408;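 active = mean replicate activation of at least 50% with a set share of replicates each reaching 50%; inconclusive = only one of those two conditions met; inactive = mean below 50% and too few replicates reaching it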;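 also: 0% = median of the neutral control wells and 100% = twice that signal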
ALR H2O2 inh: blocks human ALR sulfhydryl oxidase activity; P55789; purified ALR, DTT oxidation, H2O2 HRP-luminol luminescence; inhibition, % (concentration not given with the values); 290,000 tested, 3.8% active;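 active = mean replicate inhibition above about 79%, with every replicate also reaching it, limit read from the data; inconclusive = only one of the two criteria met; inactive = mean below limit and not every replicate reaching it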
Target sequence (P55789 whole entry, looked up): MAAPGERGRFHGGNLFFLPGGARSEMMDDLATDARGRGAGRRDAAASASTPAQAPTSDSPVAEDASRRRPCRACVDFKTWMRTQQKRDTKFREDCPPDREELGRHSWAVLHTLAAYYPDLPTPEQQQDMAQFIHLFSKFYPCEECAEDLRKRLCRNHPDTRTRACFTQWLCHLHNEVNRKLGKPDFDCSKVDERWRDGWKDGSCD
core dimer inh: blocks dimerization of HCV core protein; TR-FRET GST/Flag-core106 dimerization, 1536-well; inhibition, % at 5 µM; 300,000 tested, 0.33% active; AID 1899;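 active = inhibition above the mean of all tested compounds plus 3 SD, set per screening campaign, cut at about 45% in these data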
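assay system = GST-tagged and Flag-tagged HCV core protein residues 1-106 | controls = unlabelled core106 and no-GST-core106 wells | incubation = compound-protein-antibody incubation 4 h at 22.5 °C | probe or stimulus = Eu donor and XL665 acceptor anti-tag antibodies | read-out = % inhibition based on acceptor/donor emission ratio | signal = TR-FRET 671 and 617 nm emission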
HSF1 inhib: HSF1 inhibition. NIH3T3-HGL HSE-luciferase, MG132-induced, luminescence 8 h; hits give low values. activity change, negative = inhibition, % at 7.5 µM (by protocol). 300,000 tested, 0.77% active;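 active = more than half of replicate wells show activity change below -50%, luminescence cut by over half; inconclusive = some wells, but at most half, below -50%; inactive = no replicate well below -50%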;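 also: luciferase reports HSF-1 transcriptional activity via heat shock element; 0% = median of DMSO wells and -100% = zero luminescence signal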
An asterisk follows results filed as active. Rows were chosen to be rich in hits. Some 6.8% of all compounds tested hit in one or more screens of this group.

Results for O=C(O)c1ccc(N/N=C/c2cn(Cc3ccccc3F)c3ccccc23)cc1 ?
AI-2 QS mod: -3.3; PHOSPHO1 block: 6.2; HSF-1 act: -70.4; ALR H2O2 inh: 98.2*; core dimer inh: -2.2; HSF1 inhib: -63.6*

Results for CC(=O)OC(C)C(=O)NS(=O)(=O)c1ccc(C)cc1 (stereo unspecified) ?
AI-2 QS mod: 9.0; PHOSPHO1 block: -8.2; HSF-1 act: 70.7*; ALR H2O2 inh: -3.6; core dimer inh: -3.3; HSF1 inhib: 38.2

Results for Cc1ccc(S(=O)(=O)N2CCN(S(=O)(=O)c3ccccc3)C2)cc1 ?
AI-2 QS mod: 21.6; PHOSPHO1 block: -9.2; HSF-1 act: -9.7; HSF1 inhib: -7.6

Results for O=C(O)CNS(=O)(=O)Cc1ccccc1 ?
AI-2 QS mod: 36.0; PHOSPHO1 block: 23.1; HSF-1 act: -3.4; core dimer inh: 3.8; HSF1 inhib: -3.9

What do the screens show for `COc1cccc(OCC(O)CNC(=O)c2oc3ccc(C)cc3c2C)c1` (stereo unspecified)?
AI-2 QS mod: 12.9; PHOSPHO1 block: 8.2; HSF-1 act: 7.7; ALR H2O2 inh: -1.5; core dimer inh: -1.9; HSF1 inhib: -4.8

What do the screens show for `COc1ccc(C=C(C(C)=O)C(C)=O)cc1OC`?
AI-2 QS mod: 14.2; PHOSPHO1 block: 1.1; HSF-1 act: 16.2; core dimer inh: 2.7; HSF1 inhib: 7.9

How did Cc1ccc(O)c(NC(=O)c2cc(-c3cccs3)on2)c1 do in these assays?
AI-2 QS mod: -11.3; PHOSPHO1 block: 23.9; HSF-1 act: 74.9*; core dimer inh: 16.9; HSF1 inhib: 65.6

How did COc1ccc(N2Cc3ccccc3C2=O)cc1 do in these assays?
AI-2 QS mod: -1.8; PHOSPHO1 block: 3.1; HSF-1 act: 54.2*; core dimer inh: -15.5; HSF1 inhib: 24.6

What do the screens show for `CC(=O)N1c2ccc(S(=O)(=O)N(C)CC(=O)Nc3ccccc3C)cc2CC1C` (stereo unspecified)?
AI-2 QS mod: 19.6; PHOSPHO1 block: 1.2; HSF-1 act: -69.7; ALR H2O2 inh: -4.2; core dimer inh: -8.2; HSF1 inhib: -60.9*

Results for COc1ccc(CC(=O)NC(C)CCc2ccccc2)cc1OC (stereo unspecified) ?
AI-2 QS mod: 4.2; PHOSPHO1 block: 15.3; HSF-1 act: 20.9; ALR H2O2 inh: 35.0; core dimer inh: -6.1; HSF1 inhib: -5.9

Results for CCOc1cccc(CNCCSc2nnnn2C)c1 ?
AI-2 QS mod: 4.3; PHOSPHO1 block: 40.7; HSF-1 act: 0.9; core dimer inh: -1.1; HSF1 inhib: 1.9

What do the screens show for `COc1cc(CNc2ccc3[nH]c(=O)[nH]c3c2)ccc1OCc1ccccc1C`?
AI-2 QS mod: 22.1; PHOSPHO1 block: 34.0; HSF-1 act: 17.0; ALR H2O2 inh: inconclusive; core dimer inh: -18.1; HSF1 inhib: 6.5

Results for Nc1ccc(-c2nc3c(Cl)cc(N)cc3[nH]2)cc1 ?
AI-2 QS mod: 10.7; PHOSPHO1 block: 18.5; HSF-1 act: 1.7; ALR H2O2 inh: 98.8*; core dimer inh: -34.9; HSF1 inhib: -1.1

How did O=Cc1c(Sc2ccccc2)nc2ccccn2c1=O do in these assays?
AI-2 QS mod: 12.3; PHOSPHO1 block: 22.6; HSF-1 act: inconclusive; ALR H2O2 inh: 97.7*; core dimer inh: 6.3; HSF1 inhib: 27.4

Results for C=CC(=O)NCC1OCCc2ccccc21 (stereo unspecified) ?
AI-2 QS mod: 15.9; PHOSPHO1 block: -1.1; HSF-1 act: 3.1; ALR H2O2 inh: -17.5; core dimer inh: 0.8; HSF1 inhib: 0.9

What do the screens show for `CCOC(=O)C1=NNC2C(=O)N(Cc3ccccc3)C(=O)C12` (stereo unspecified)?
AI-2 QS mod: 53.8; PHOSPHO1 block: 46.4; HSF-1 act: 17.7; ALR H2O2 inh: -13.3; core dimer inh: -3.0; HSF1 inhib: 3.5

Results for CC(C)n1c(O)c(/C=C2\C=Nc3ccccc32)sc1=Nc1ccccc1 ?
AI-2 QS mod: 17.1; PHOSPHO1 block: -18.5; HSF-1 act: 8.4; core dimer inh: 2.9; HSF1 inhib: 2.1

Compound activity deposited in PubChem BioAssay by several laboratories.
